Data from article PMC3355778 (Frontiers in plant science, 2011).

Tests used:
Assay type in all cases: biochemical
CPK34 = CPK34 (Arabidopsis thaliana, UniProt Q3E9C0); experiment: Standard filter-based kinetic assay for kinase activity, CPK34
How it was run: (§1)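 Recombinant Arabidopsis CPK, GST-N/6xHis-C fusion, affinity-purified. Reactions used 1 ng/µL kinase and 0.1 mg/mL BSA in Ca²⁺/EGTA-buffered kinase buffer (1.1 mM CaCl₂, 1 mM EGTA). Peptide substrate was 0–200 µM. Started with 50 µM ATP plus 0.375 µCi [γ-³³P]ATP, 12 min at RT. Aliquots went onto P81 paper, were washed in 75 mM phosphoric acid, and counted by scintillation. kcat is in nmol P/min/mg enzyme; KM by Lineweaver–Burk.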

CPK10 = biological target: T1, CPK10 (Arabidopsis thaliana, UniProt Q9M9V8); experiment: Standard filter-based kinetic assay for kinase activity, CPK10
T1 sequence (Q9M9V8 1-545): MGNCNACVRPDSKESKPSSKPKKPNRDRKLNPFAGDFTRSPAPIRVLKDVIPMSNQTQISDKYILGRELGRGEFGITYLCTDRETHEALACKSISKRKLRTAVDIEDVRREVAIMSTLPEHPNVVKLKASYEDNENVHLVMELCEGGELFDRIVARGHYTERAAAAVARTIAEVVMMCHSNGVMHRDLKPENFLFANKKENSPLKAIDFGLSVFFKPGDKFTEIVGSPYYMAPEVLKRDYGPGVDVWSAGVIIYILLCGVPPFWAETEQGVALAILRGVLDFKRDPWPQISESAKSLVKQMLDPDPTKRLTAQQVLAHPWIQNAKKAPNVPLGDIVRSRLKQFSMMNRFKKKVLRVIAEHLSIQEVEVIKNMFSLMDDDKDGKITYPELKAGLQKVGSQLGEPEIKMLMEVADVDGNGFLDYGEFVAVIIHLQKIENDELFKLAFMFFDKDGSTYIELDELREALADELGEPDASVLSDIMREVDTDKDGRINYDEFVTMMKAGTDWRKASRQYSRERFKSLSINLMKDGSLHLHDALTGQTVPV
How it was run: as §1

CPK1 = biological target: T2, CPK1 (Arabidopsis thaliana, UniProt Q06850); experiment: Standard filter-based kinetic assay for kinase activity, CPK1
T2 sequence (Q06850 1-610): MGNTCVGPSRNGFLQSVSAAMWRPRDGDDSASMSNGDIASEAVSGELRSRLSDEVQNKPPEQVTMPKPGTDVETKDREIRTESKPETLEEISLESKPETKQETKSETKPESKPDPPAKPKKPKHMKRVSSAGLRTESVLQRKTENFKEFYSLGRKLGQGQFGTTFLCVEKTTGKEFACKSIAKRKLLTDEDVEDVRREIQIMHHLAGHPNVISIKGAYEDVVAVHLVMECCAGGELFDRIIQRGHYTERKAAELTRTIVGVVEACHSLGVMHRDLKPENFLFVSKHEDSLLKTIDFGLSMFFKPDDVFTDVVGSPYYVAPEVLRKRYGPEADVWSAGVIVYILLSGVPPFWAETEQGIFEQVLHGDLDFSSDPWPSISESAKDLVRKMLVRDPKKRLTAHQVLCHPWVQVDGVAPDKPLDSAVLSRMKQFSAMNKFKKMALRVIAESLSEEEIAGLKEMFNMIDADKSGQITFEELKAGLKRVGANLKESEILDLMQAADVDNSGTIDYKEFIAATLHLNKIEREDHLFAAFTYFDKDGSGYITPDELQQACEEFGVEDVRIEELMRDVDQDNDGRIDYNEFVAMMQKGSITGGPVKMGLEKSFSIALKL
How it was run: as §1

CPK16 = biological target: T3, CPK16 (Arabidopsis thaliana, UniProt Q7XJR9); experiment: Standard filter-based kinetic assay for kinase activity, CPK16
T3 sequence (Q7XJR9 1-571): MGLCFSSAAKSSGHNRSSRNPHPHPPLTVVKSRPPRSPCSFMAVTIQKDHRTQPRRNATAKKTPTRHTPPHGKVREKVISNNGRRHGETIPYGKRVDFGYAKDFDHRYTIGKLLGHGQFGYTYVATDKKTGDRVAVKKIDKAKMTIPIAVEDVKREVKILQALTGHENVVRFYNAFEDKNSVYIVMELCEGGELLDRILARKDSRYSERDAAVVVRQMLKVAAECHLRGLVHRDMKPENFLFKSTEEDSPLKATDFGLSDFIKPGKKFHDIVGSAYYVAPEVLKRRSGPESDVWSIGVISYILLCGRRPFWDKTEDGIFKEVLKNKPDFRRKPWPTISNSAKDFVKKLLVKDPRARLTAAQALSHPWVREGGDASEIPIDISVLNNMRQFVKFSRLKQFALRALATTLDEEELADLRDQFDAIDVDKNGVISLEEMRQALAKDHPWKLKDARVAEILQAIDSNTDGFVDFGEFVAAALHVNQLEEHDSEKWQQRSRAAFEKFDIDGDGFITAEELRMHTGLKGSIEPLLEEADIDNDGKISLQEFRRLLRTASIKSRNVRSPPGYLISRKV

[1] = Table 5, independent reaction 1 (first value in cell)
[2] = Table 5, independent reaction 2 (second value in cell)
[3] = Table 4, independent reaction 1 (first value in cell)
[4] = Table 4, independent reaction 2 (second value in cell)

Chain of CPK34 (Q3E9C0 whole entry, the tested form may be a part): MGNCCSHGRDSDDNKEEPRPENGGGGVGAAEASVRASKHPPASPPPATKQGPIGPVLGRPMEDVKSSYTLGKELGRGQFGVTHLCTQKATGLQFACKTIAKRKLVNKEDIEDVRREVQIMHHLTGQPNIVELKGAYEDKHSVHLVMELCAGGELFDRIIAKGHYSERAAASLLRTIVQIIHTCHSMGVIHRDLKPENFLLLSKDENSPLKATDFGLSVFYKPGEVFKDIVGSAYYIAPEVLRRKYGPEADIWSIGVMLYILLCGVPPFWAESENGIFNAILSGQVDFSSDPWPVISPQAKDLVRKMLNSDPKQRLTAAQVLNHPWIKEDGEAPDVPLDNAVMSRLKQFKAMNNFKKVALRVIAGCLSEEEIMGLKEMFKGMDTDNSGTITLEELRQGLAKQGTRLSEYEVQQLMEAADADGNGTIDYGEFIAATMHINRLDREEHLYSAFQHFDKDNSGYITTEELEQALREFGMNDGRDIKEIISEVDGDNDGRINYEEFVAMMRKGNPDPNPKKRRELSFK

Row | Substance | Kcat, CPK34 (CPK34; [1]) | Kcat, CPK34 (CPK34; [2]) | kcat, CPK10 (CPK10; [1]) | kcat, CPK10 (CPK10; [2]) | kcat, CPK1 (CPK1; [1]) | kcat, CPK1 (CPK1; [2]) | Kcat, CPK34 (CPK34; [3]) | Kcat, CPK34 (CPK34; [4]) | Kcat, CPK16 (CPK16; [3]) | Kcat, CPK16 (CPK16; [4])
1 | aDFLKRLLSaGMNPN [jfh-597] | 475 nmol phosphate incorporated/min/mg enzyme | 614 nmol phosphate incorporated/min/mg enzyme | 1264 nmol phosphate incorporated/min/mg enzyme | 1639 nmol phosphate incorporated/min/mg enzyme | 5790 nmol phosphate incorporated/min/mg enzyme | 5900 nmol phosphate incorporated/min/mg enzyme |  |  |  | 
2 | VKIISRIF[S]QRSFRR [jfh-515] |  |  |  |  |  |  | 223 nmol phosphate incorporated/min/mg CPK | 231 nmol phosphate incorporated/min/mg CPK | 5114 nmol phosphate incorporated/min/mg CPK | 4854 nmol phosphate incorporated/min/mg CPK
3 | RYRRMERTSSMPRAS [jfh-097] |  |  |  |  |  |  | 502 nmol phosphate incorporated/min/mg CPK | 718 nmol phosphate incorporated/min/mg CPK | 3734 nmol phosphate incorporated/min/mg CPK | 2677 nmol phosphate incorporated/min/mg CPK
4 | KRFSFKKSFKLSGFSFKK [ach-400, reference compound] |  |  |  |  |  |  | 398 nmol phosphate incorporated/min/mg CPK | 541 nmol phosphate incorporated/min/mg CPK | 1795 nmol phosphate incorporated/min/mg CPK | 1429 nmol phosphate incorporated/min/mg CPK
5 | PLARTLSVAGLPGKK [ach-393, Syntide-2, reference compound] | 155 nmol phosphate incorporated/min/mg enzyme | 225 nmol phosphate incorporated/min/mg enzyme | 252 nmol phosphate incorporated/min/mg enzyme | 217 nmol phosphate incorporated/min/mg enzyme | 362 nmol phosphate incorporated/min/mg enzyme | 482 nmol phosphate incorporated/min/mg enzyme |  |  |  | 
